Reference: ChEMBL document CHEMBL1143831, “Small molecule inhibitors of aggregation indicate that amyloid beta oligomerization and fibrillization pathways are independent and distinct” (J Biol Chem, 2007)
Counter-ions that a name gives are not always drawn. Activity calls are given as the source filed them. The rule behind the calls is not given here.

Columns and labels:
[1] = Inhibition of synthetic amyloid beta-42 oligomerization by ELISA
[2] = Inhibition of synthetic amyloid beta42 oligomer formation by Western blot
Procedure, shortened: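 Aβ42 (NaOH stock, 45 µM final) incubated in PBS pH 7.4, 0.02% sodium azide at room temperature without stirring for 5 days, with compound at 300 µM in DMSO; vehicle controls at 1% DMSO. Aliquots were mixed 1:1 with 2x SDS sample buffer, boiled 5 min, and run on 4-20% Tris-HCl gels. The gels were transferred to nitrocellulose and probed with A11 anti-oligomer antibody, with 6E10 also used.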

[3] = Inhibition of synthetic amyloid beta-42 fibrillation at 30 uM by ThT fluorescence analysis relative to control
Procedure, shortened: (§1)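 Aβ42 (45 µM final) from 2 mM NaOH stock, sonicated, diluted into 10 mM HEPES, 100 mM NaCl, 0.02% sodium azide, pH 7.4; stirred at room temperature 4 days with compound in DMSO (controls 1% DMSO). Aliquot mixed with 3 µM ThT; ex 442 nm, em 482 nm; corrected with parallel protein-free reactions; triplicate, % of control.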

[4] = Inhibition of synthetic amyloid beta42 fibrillation at 300 uM by ThT fluorescence analysis relative to control; procedure, shortened: as §1
[5] = Inhibition of synthetic amyloid beta-42 fibrillation at 30 uM by light scattering analysis relative to control
Procedure, shortened: (§2)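 Aβ42 (45 µM final) from 2 mM NaOH stock, diluted into 10 mM HEPES, 100 mM NaCl, 0.02% sodium azide, pH 7.4; stirred at room temperature 4 days with compound in DMSO (controls 1% DMSO). Turbidity at 400 nm, corrected by the 400 nm reading of supernatant after 14,000 rpm, 30 min centrifugation; triplicate, relative to control.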

[6] = Inhibition of synthetic amyloid beta-42 fibrillation at 300 uM by light scattering analysis relative to control; procedure, shortened: as §2

Compound | IC50 [1] | Activity [2] | further results
OCCN1CCN(CCCN2c3ccccc3Sc3ccc(Cl)cc32)CC1 [PERPHENAZINE] | 26.1 µM |  | 
O=C1C=CC(=O)c2c(O)cccc21 [JUGLONE] | 67.6 µM | Active | 
CO[C@H]1/C=C/O[C@@]2(C)Oc3c(C)c(O)c4c(O)c(cc(O)c4c3C2=O)NC(=O)/C(C)=C\C=C\[C@H](C)[C@H](O)[C@@H](C)[C@@H](O)[C@@H](C)[C@H](OC(C)=O)[C@@H]1C [RIFAMYCIN] | 31.6 µM | inactive | 
COc1cc(/C=C/C(=O)CC(=O)/C=C/c2ccc(O)c(OC)c2)ccc1O [CURCUMIN] | 361 µM |  | 
COc1ccc2nc3cc(Cl)ccc3c(NC(C)CCCN(CCCl)CCCl)c2c1 (stereo not given) | 2050 µM |  | 
COc1ccc2c(c1)c(CC(=O)O)c(C)n2C(=O)c1ccc(Cl)cc1 [INDOMETHACIN] | 958 µM |  | 
CCN(CCO)c1ccc(/N=N/c2sc3cc(OC)ccc3[n+]2C)cc1 [BASIC BLUE 41] | 0.12 µM | inactive | 
N,N,N-trimethylhexadecan-1-aminium bromide |  | inactive | inhibition [3]: 9.8%; inhibition [4]: 0.5%; Activity [5]: Active; Activity [6]: inactive
CETRIMIDE [listing 1 of 2 here] | 15.9 µM |  | 
O=C(O)c1ccccc1-c1c2cc(Br)c(=O)c(Br)c-2oc2c(Br)c(O)c(Br)cc12 [EOSIN Y SODIUM] | 2790 µM |  | 
C1CCSC1 [TETRAHYDROTHIOPHENE] | 122 µM | Active | 
CC(Cc1ccc(O)c(O)c1)C(C)Cc1ccc(O)c(O)c1 (stereo not given) [NORDIHYDROGUAIARETIC ACID] | 14.5 µM | inactive | 
O=C1C=Cc2ccccc2C1=O [1,2-NAPHTHOQUINONE] | 11.5 µM | inactive | 
O=c1c(O)c(-c2cc(O)c(O)c(O)c2)oc2cc(O)cc(O)c12 [MYRICETIN] | 107 µM | Active | 
CNc1ccc2nc3ccc(N)cc3[s+]c2c1 [AZURE C] | 0.09 µM | inactive | 
C=C1c2c(Cl)ccc(O)c2C(=O)C2=C(O)[C@]3(O)C(=O)C(C(N)=O)=C(O)[C@@H](N(C)C)[C@@H]3[C@@H](O)[C@H]12.O=C(O)c1cc(S(=O)(=O)O)ccc1O [MECLOCYCLINE SULFOSALICYLATE] | 0.25 µM | inactive | 
Nc1c(/N=N/c2ccc(-c3ccc(/N=N/c4cc(S(=O)(=O)O)c5ccccc5c4N)cc3)cc2)cc(S(=O)(=O)O)c2ccccc12 [CONGO RED] | 10 µM | inactive | 
COc1cccc(C=O)c1O | 6.15 µM | inactive | 
COc1cccc2c1C(=O)c1c(O)c3c(c(O)c1C2=O)C[C@@](O)(C(C)=O)C[C@@H]3O[C@H]1C[C@H](N)[C@H](O)[C@H](C)O1 [DAUNORUBICIN HYDROCHLORIDE] | 7.48 µM | inactive | 
O=S1(=O)OC(c2ccc(O)cc2)(c2ccc(O)cc2)c2ccccc21 [PHENOLSULFONPHTHALEIN] | 426 µM |  | 
Cc1ccc2ccc3ccc(C)nc3c2n1 [NEOCUPROINE] | 17.4 µM | inactive | 
CCN(CC)c1ccc2c(-c3ccccc3C(C)=O)c3ccc(=[N+](CC)CC)cc-3oc2c1 | 310 µM |  | 
O=C(c1ccccc1O)c1ccccc1O [2,2'-DIHYDROXYBENZPHENONE] | 244 µM |  | 
CETRIMIDE [listing 2 of 2 here] |  | inactive | inhibition [3]: 112%; inhibition [4]: 0.7%; Activity [6]: inactive
O=c1cc2oc3cc(O)c(-c4ccc(O)cc4O)cc3nc-2cc1-c1ccc(O)cc1O [LACMOID] | 25.5 µM | inactive | 
CN(C)[C@@H]1C(O)=C(C(=O)NCN2CCCC2)C(=O)[C@@]2(O)C(O)=C3C(=O)c4c(O)cccc4[C@@](C)(O)[C@H]3C[C@@H]12 [ROLITETRACYCLINE] | 1.87 µM | inactive | 
COc1cc(-c2ccc(/N=N/c3ccc4c(S(=O)(=O)O)cc(S(=O)(=O)O)c(N)c4c3O)c(OC)c2)ccc1/N=N/c1ccc2c(S(=O)(=O)O)cc(S(=O)(=O)O)c(N)c2c1O [CHICAGO SKY BLUE SODIUM] | 2.58 µM | inactive | 
